Source: publication PMC2756606 (Organic letters, 2009)
Read-outs that look alike come from different tables or passages of the source.

Assays:
[1] = target: δOR (δ-opioid receptor) in HCT116 colon carcinoma cells engineered to express the δOR (Homo sapiens, UniProt P41143); assay: competitive binding assay, time-resolved fluorescence; details: TRF competitive binding; HCT116 cells expressing δOR
Method in brief: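 Purified test compounds were run in a competition format on whole HCT116 colon carcinoma cells engineered to express δOR. Ki was derived from a fitted competition curve, with R2 reported for the fit.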

[2] = system: mouse-isolated vas deferens, δ-opioid receptor (antagonism of δ-agonist DPDPE); assay: mouse-isolated vas deferens; assay type: biochemical; details: MVD assay against δ-agonist DPDPE; n=8
[3] = system: HCT116/δOR and parental HCT116 tumors in SCID mice; assay type: in vivo, mouse; details: 10 μg i.v. (tail vein), 15 min post-injection, not shown
δ-opioid receptor = details: cited from earlier work

Compound: CC[N+]1=C(C=CC=CC=C2N(CCCCCC(=O)NCCN3C(=O)CC(SCCC(=O)NCCCC[C@H](NC(=O)[C@@H]4Cc5ccccc5CN4C(=O)[C@@H](N)Cc4c(C)cc(O)cc4C)C(=O)O)C3=O)c3ccc(S(=O)(=O)O)cc3C2(C)C)C(C)(C)c2cc(S(=O)(=O)[O-])ccc21 (some centres unmarked) [Ligand 1]
- affinity of labeled ligand compared with unlabeled counterpart (ligand 6) [1]: equipotent to its unlabeled counterpart
- inhibitory potency, Ke [2]: 0.037 ± 0.009 nM
- systemic distribution, fluorescence intensity maps [3]: systemic presence of the compound with high intensity throughout the animal

Compound: H-Dmt-Tic-Lys(Ac)-OH
- Ki (δ-opioid receptor; δ-receptor affinity in radioligand binding assays): 0.047 nM

Compound: Dmt-Tic-Lys-NH2
- Ki (δ-opioid receptor; reported radioligand binding assays, compared with TRF results): 0.71 nM
